Experimental data taken from publication PMC1389615 (The Journal of General Physiology, 2004).
Where a chain is given by its changes, count along the chain named.

Legend:
Test in all cases: inside-out patch clamp, block of cGMP-activated current, Hill fit
Assay type in all cases: cell-based
[1] = molecular target: T1, CNGA1 (Bos taurus, UniProt Q00194, R342D)
T1 sequence (Q00194 1-690 R342D): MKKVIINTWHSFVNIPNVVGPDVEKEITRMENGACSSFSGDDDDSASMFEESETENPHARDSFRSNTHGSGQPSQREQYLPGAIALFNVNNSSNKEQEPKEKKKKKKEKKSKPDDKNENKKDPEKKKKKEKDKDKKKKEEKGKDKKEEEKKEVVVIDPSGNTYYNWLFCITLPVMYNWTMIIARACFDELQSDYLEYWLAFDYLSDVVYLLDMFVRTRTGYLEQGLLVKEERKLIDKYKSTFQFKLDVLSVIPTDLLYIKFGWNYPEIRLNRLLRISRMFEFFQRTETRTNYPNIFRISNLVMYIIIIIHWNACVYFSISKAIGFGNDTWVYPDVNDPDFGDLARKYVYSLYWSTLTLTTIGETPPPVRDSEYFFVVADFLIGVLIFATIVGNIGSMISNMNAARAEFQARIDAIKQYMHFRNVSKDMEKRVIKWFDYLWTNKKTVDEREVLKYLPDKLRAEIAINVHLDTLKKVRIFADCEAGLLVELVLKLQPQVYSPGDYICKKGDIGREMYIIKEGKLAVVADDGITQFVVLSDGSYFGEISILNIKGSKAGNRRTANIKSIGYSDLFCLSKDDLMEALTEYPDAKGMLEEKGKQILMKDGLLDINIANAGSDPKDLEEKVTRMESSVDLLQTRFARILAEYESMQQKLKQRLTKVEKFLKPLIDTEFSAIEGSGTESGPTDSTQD

[2] = molecular target: T2, CNGA2 (Rattus norvegicus, UniProt Q00195)
T2 sequence (Q00195 1-664): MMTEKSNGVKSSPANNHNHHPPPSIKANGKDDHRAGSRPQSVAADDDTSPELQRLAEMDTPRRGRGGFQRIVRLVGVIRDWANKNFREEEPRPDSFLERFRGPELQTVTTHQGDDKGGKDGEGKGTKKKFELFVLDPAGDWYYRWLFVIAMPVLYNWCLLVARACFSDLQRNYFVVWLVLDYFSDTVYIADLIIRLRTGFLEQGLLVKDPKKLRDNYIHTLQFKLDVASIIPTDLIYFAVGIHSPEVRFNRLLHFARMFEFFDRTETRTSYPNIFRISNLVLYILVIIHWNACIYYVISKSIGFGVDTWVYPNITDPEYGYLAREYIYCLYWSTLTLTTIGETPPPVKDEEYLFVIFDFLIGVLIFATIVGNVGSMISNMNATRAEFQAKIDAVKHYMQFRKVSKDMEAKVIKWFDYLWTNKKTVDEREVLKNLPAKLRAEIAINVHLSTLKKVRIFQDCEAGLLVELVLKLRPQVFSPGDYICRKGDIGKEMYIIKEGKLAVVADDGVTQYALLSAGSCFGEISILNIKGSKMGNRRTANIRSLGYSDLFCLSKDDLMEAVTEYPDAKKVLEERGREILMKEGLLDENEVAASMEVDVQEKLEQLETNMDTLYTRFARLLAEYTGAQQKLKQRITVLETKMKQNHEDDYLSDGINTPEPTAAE
Method in brief: (§1)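 Channels expressed in Xenopus oocytes 2–10 d after cRNA injection; inside-out patches, room temperature. […] Blocker applied at 0 mV with 20-ms steps to +20 mV every 5 s. Currents were cGMP-free subtracted. Hill fit, SEM, n = 5–7 patches.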

[3] = molecular target: T3, CNGA1 (Bos taurus, UniProt Q00194)
T3 sequence (Q00194 1-690): T1 sequence (Q00194 1-690 R342D) with D342R
Method in brief: as §1

[4] = molecular target: T4, CNGA1 (Bos taurus, UniProt Q00194, R342Y)
T4 sequence (Q00194 1-690 R342Y): T1 sequence (Q00194 1-690 R342D) with D342Y

## Cc1cc(N)c2ccccc2[n+]1CCCCCCCCCC[n+]1c(C)cc(N)c2ccccc21 [dequalinium]
[1]
  IC50: 123 ± 0.2 nM
[2]
  IC50: 2400 ± 290 nM
[3]
  IC50: 189 ± 4.19 nM
[4]
  IC50: 91 ± 0.1 nM
